Reference: paper PMC6331712 (ChemistryOpen, 2019)
Where “and” joins values, the source holds several entries; their conditions need not be identical. Identical values can stand only once.

Tests used:
[1] = Anodic peak potential by cyclic voltammetry; format: physicochemical; settings: 1.0 mM compound in 100 mM TRIS‐buffer (pH 7.4)
[2] = tested on: HEP‐G2 cells; test: MTT cell viability assay, HEP-G2 cells; format: cell-based, human; settings: for LD50 / LD25: HEP‐G2 cells, MTT; for LD50: 24 h exposure; for LD25: 48 h exposure; for Tox./Act. (toxicity/activity ratio, safety index): average LD25 (48 h, HEP‐G2) divided by average EC50 (KV7.2/3)
[3] = target: KV7.2/KV7.3 channel (Homo sapiens, UniProt O43525+O43526); format: cell-based; settings: for Emax: HEK293; for KV7.2/KV7.3 channel opening activity (in words): thallium flux assay, compared with 1
[4] = tested on: TAMH cells; test: MTT cell viability assay, TAMH cells; format: cell-based, mouse; settings: for LD50 / LD25: TAMH cells, MTT; for LD50: 24 h exposure; for LD25: 48 h exposure; for Tox./Act. (toxicity/activity ratio, safety index): average LD25 (48 h, TAMH) divided by average EC50 (KV7.2/3)
Summary of the method: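 MTT viability read-out in TAMH (transgenic mouse hepatocyte) and HEP-G2 (human hepatoma) cell lines. LD50 was taken after 24 h of exposure. […] LD50 values are means with standard deviations of 4–5 independent determinations. The ratio uses the mean EC50 from a thallium-flux KV7.2/3 assay (30 min exposure, four-parameter logistic fit).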

[5] = LogD7.4 determination from HPLC retention times with calibration curve; format: physicochemical; settings: pH 7.4; for logD 7.4: from HPLC retention factor and calibration curve

Sequence of KV7.2/KV7.3 channel (O43525 whole entry): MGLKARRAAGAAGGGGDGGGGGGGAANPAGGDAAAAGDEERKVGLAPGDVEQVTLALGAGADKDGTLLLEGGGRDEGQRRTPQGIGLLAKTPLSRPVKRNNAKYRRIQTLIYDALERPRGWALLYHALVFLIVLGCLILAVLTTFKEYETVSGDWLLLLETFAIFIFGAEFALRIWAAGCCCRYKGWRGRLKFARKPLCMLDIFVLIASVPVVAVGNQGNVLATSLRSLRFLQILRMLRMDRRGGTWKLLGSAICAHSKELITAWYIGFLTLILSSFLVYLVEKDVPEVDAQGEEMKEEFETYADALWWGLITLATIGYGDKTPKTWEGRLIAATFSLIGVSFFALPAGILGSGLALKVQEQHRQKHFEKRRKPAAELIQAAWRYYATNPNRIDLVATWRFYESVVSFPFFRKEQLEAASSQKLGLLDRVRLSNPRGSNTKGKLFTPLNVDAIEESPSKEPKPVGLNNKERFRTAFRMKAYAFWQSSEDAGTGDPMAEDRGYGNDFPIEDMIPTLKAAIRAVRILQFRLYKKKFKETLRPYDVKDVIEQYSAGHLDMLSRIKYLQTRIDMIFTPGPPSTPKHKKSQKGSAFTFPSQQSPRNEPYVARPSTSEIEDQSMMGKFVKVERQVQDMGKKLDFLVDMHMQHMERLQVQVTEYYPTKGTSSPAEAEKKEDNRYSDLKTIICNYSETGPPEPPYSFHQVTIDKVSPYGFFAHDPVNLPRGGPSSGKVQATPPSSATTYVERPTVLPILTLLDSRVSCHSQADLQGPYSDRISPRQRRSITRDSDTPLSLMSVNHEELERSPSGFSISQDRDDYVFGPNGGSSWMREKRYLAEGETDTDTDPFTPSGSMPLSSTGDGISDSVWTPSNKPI
Sequence of KV7.2/KV7.3 channel (O43526 whole entry): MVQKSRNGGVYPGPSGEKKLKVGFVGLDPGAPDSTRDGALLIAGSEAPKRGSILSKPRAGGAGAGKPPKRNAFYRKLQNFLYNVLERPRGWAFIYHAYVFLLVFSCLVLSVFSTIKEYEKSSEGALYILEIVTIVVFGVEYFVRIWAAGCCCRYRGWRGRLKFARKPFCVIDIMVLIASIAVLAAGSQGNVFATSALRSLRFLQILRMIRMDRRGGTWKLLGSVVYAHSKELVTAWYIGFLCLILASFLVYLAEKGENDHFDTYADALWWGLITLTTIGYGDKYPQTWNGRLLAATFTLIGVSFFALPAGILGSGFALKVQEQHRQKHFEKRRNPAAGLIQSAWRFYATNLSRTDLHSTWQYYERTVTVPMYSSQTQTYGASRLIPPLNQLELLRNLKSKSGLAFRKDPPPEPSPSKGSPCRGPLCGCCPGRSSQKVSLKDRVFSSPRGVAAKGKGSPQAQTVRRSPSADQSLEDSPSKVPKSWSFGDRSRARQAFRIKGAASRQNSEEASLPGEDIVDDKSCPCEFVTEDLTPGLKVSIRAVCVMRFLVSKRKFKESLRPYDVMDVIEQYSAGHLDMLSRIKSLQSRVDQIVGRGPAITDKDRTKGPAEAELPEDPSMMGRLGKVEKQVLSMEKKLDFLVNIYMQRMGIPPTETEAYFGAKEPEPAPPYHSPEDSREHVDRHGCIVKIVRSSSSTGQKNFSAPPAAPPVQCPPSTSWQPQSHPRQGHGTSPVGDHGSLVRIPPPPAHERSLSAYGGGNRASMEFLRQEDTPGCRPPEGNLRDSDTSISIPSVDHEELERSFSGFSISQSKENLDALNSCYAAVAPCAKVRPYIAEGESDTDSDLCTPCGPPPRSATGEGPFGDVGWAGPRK

Row | Compound | Anodic peak potential E pa [1] | LD50 [2] [µM] | EC50 [3] [nM] | LD50 [4] [µM] | chromatographic logD [5] | Emax [3] [%] | KV7.2/KV7.3 channel opening activity (in words) [3] | LD25 [4] | Tox./Act. (toxicity/activity ratio, safety index) [4] | LD25 [2] [µM] | Tox./Act. (toxicity/activity ratio, safety index) [2] | logD 7.4 [5]
1 | CCOC(=O)Nc1ccc([S+]([O-])Cc2ccc(F)cc2)nc1C (centres unmarked) [10 d] | n.o.^[g] | >500 | > 10000 | >500 | 3.02 | – | – | – | – | – | – | –
2 | CCOC(=O)Nc1ccc(SCc2ccc(-c3ccccc3)cc2)nc1N [9 b, Ethyl-{6-[(1,1'-biphenyl-4-yl)methylthio]-2-aminopyridin-3-yl}carbamate] | 452 mV | >250 | 253 ± 42 | >63 | 4.34 | 69 ± 9 | as active as the marketed drug 1 | 14 ± 13 µM | 55 | – | – | –
3 | Nc1nc(SCc2ccc(F)cc2)ccc1NC(=O)c1ccc(F)c(F)c1 [9 a, N-{2-A mino-6-[(4-fluorobenzyl)thio]pyridin-3-yl}-3,4-difluorobenzamide] | 442 mV | 8 ± 3 | 260 ± 82 | >30 | 3.9 | 100 ± 23 | as active as the marketed drug 1 | 13 ± 04 µM | 50 | 4 ± 1 | 15 | –
4 | CCOC(=O)Nc1ccc([S+]([O-])Cc2ccc(-c3ccccc3)cc2)nc1N (centres unmarked) [10 b, E t hyl {6-[(1,1'-biphenyl-4-yl)methylsulfinyl]-2-aminopyridin-3-yl}carbamate] | 654 mV | >63 | > 10000 | >63 | 3.72 | – | – | – | – | – | – | –
5 | CCOC(=O)Nc1ccc(NCc2ccc(F)cc2)nc1N [Compound 1, Flupirtine, reference compound] | 350 mV | 547 ± 111 | 918 ± 99 | 487 ± 51 | 2.96 | 100 | – | 103 ± 47 µM | 112 | 74 ± 40 | 81 | –
6 | CNc1nc(SCc2ccccc2)ccc1NC(=O)Cc1cc(F)cc(F)c1 [9 g, N‐[6‐(Benzylthio)‐2‐(methylamino)pyridin‐3‐yl]‐2‐(3,5‐difluorophenyl)acetamide] | 631 mV | >10 | 15 ± 2 | >7.5 | 4.27 | 147 ± 9 | markedly more potent and effective | 6 ± 3 µM and 6 ± 03 µM | 400 | 4 ± 4 | 267 | –
7 | CCOC(=O)Nc1ccc(SCCN2CCCCC2)nc1N [9 f] | 573 mV | >500 | – | >500 | – | – | – | – | – | – | – | 2.04
8 | CCOC(=O)Nc1ccc(SCc2cc(OC)cc(OC)c2)nc1N [9 c, Ethyl-{2-amino-6-[(3 ,5-dimethoxybenzylthio)pyridin-3-yl]}carbamate] | 450 mV | 134 ± 22 | – | >250 | – | – | – | – | – | – | – | 3.61
9 | Nc1nc([S+]([O-])Cc2ccc(F)cc2)ccc1NC(=O)c1ccc(F)c(F)c1 (centres unmarked) [10 a, N-[2-Amino-6-(4-fluorobenzylsulfinyl)pyridin-3-yl]-3 ,4-difluorobenzamide] | 628 mV | >125 | > 10000 | >100 | 3.24 | – | – | – | – | – | – | –
10 | CCOC(=O)Nc1ccc(SC(=O)c2ccc(F)cc2)nc1N [9 e, S-{6-Amino-5-[(ethoxycarbonyl)amino]pyridin-2-yl} 4-fluorobenzothioate] | 573 mV | >250 | > 10000 | >125 | 3 | – | inactive in the tested concentration range | – | – | – | – | –
11 | CCOC(=O)Nc1ccc(SCc2ccc(F)cc2)nc1C [9 h, E t hyl [6-(4-fluorobenzylthio)-2-methylpyridin-3-yl]carbamate] | 855 mV | >30 | 269 ± 31 | >10 | 3.85 | 129 ± 3 | – | >10 µM | – | 25 ± 16 | 93 | –
12 | CCOC(=O)Nc1ccc(SCc2ccccn2)nc1N [9 d, Ethyl-{2-amino-6-[(pyridin-2-ylmethylthio)pyridin-3-yl]}carbamate] | 499 mV | 831 ± 149 | – | >1000 | – | – | – | – | – | – | – | 2.62
